Experimental data as given in BindingDB's records for doi:10.1021/np300764u (Heinrich-Heine University, 2013).

Key:
[1] = biological target: Receptor tyrosine-protein kinase erbB-2 (Homo sapiens, UniProt P04626); test: Inhibition of ERBB2 (unknown origin)
Outline: (§1)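 Biochemical (cell-free) assay within a panel of 24 protein kinases. Results reported as IC50 values. Procedure as described in earlier work.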

Ephrin type-B receptor 4 = biological target: T1, Ephrin type-B receptor 4 (Homo sapiens, UniProt P54760); test: Inhibition of EPHB4 (unknown origin); outline: as §1
T1 sequence (P54760 whole entry): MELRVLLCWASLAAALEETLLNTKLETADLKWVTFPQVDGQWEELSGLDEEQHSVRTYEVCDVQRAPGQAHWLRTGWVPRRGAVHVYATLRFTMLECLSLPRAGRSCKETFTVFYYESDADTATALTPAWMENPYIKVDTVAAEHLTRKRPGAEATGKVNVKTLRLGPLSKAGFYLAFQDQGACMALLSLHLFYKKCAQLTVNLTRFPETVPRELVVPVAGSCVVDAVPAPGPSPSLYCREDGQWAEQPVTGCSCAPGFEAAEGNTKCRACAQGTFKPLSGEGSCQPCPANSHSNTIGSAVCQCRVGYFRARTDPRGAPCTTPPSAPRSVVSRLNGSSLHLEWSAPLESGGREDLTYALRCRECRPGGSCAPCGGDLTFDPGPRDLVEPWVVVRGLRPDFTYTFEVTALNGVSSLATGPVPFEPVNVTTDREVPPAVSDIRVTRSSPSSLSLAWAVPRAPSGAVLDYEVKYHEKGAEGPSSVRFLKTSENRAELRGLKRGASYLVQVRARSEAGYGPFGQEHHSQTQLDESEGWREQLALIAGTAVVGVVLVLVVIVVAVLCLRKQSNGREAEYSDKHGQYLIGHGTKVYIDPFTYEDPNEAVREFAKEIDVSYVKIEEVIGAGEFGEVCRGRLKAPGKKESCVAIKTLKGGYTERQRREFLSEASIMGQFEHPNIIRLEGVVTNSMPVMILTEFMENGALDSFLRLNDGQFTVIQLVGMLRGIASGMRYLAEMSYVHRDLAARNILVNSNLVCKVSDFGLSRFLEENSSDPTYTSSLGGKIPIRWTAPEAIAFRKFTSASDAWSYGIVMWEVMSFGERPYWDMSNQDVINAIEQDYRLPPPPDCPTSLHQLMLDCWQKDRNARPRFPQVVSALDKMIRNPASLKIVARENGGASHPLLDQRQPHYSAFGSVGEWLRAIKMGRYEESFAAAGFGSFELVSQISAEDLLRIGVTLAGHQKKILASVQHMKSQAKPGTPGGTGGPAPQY

Chain of Receptor tyrosine-protein kinase erbB-2 (P04626 whole entry): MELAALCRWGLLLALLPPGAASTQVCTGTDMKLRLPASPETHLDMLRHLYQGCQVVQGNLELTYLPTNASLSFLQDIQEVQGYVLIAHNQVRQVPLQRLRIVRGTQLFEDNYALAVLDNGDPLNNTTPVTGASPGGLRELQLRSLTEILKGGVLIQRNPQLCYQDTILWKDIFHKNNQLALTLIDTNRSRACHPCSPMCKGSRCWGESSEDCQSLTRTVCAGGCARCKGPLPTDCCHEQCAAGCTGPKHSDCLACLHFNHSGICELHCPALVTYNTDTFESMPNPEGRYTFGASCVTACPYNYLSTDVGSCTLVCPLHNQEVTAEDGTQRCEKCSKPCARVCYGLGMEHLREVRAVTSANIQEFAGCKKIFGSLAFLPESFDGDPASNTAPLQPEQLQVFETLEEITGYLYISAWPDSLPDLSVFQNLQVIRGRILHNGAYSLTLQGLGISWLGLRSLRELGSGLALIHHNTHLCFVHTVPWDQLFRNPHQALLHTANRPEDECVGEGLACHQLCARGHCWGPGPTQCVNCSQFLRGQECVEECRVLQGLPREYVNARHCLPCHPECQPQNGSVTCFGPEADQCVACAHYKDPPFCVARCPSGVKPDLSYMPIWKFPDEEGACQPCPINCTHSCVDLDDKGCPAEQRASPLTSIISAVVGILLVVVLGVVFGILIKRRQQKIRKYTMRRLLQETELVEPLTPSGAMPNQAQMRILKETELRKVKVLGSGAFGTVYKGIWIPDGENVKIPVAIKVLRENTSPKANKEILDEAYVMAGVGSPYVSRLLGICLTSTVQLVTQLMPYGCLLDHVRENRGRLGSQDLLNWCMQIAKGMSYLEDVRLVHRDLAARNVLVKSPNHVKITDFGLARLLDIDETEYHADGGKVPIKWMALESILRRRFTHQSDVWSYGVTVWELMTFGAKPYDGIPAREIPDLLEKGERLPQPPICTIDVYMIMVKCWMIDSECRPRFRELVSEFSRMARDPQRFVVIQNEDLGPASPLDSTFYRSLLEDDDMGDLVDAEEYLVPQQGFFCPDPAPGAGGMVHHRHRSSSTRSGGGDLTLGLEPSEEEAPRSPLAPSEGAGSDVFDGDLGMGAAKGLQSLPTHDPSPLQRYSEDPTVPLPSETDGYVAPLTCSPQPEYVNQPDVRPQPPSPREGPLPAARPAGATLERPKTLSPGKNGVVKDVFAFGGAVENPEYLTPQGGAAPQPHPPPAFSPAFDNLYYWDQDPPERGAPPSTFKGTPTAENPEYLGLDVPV

IC50 [1] [nM] | IC50 (Ephrin type-B receptor 4) [nM] | Structure (SMILES)
2100 | – | O=NC(Cc1cc(Br)c(O)c(-c2cc(CC(N=O)C(=O)NCCc3ccc(O)c(Br)c3)cc(Br)c2O)c1)C(=O)NCCc1ccc(O)c(Br)c1 (stereo not drawn) [BASTADIN 3]
2100 | 3400 | O=NC(Cc1cc(Br)c(O)c(Oc2ccc(CCNC(=O)C(Cc3cc(Br)c(O)c(-c4cc(CC(N=O)C(=O)NCCc5ccc(O)c(Br)c5)cc(Br)c4O)c3)N=O)cc2Br)c1)C(=O)NCCc1ccc(O)c(Br)c1 (stereo not drawn) [Sesquibastadin 1]
